Experimental data from the M2OR odorant receptor database.
Positions count from the first letter of the chain named.

What was measured:
Details in all cases: stereoisomer not certain
[1] = biological target: T1, OR8I2 (Homo sapiens) (UniProt Q8N0Y5)
T1 sequence (whole entry): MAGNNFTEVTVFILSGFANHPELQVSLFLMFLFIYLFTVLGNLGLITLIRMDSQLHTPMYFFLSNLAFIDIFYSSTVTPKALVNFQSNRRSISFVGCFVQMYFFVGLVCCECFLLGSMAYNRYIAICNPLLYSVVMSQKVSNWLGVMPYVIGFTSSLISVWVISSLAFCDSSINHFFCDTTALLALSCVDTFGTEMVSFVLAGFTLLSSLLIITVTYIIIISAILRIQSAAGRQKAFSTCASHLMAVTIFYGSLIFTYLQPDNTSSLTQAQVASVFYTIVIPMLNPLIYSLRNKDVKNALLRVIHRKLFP
How it was run: (§1)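 Each entry records the cell line, G-protein, co-transfected protein and tags used. Methods varied with the source, often transient luciferase assays in mammalian cell lines. A receptor–molecule pair is called responsive (active) if the original authors judged its signal statistically different from baseline and non-responsive (inactive) otherwise.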

[2] = biological target: T2, OR8J1 (Homo sapiens) (UniProt Q8NGP2)
T2 sequence (whole entry): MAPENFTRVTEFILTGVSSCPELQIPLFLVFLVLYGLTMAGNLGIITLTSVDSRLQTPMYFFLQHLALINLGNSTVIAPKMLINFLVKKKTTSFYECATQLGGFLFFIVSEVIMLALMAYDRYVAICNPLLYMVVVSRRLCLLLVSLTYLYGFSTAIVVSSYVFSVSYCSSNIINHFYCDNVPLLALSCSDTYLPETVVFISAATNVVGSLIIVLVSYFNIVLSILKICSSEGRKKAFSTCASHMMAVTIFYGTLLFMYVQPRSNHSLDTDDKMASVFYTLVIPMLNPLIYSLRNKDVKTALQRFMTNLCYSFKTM
How it was run: as §1

[3] = biological target: T3, OR8J3 (Homo sapiens) (UniProt Q8NGG0)
T3 sequence (whole entry): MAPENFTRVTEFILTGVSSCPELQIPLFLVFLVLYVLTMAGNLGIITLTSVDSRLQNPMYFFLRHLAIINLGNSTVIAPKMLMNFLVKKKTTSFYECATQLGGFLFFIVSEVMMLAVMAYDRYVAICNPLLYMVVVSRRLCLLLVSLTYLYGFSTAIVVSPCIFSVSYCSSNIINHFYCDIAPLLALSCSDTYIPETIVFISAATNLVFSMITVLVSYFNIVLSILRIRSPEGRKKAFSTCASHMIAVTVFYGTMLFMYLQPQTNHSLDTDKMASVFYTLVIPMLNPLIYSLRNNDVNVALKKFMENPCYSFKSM
How it was run: as §1

[4] = biological target: T4, OR8K1 (Homo sapiens) (UniProt Q8NGG5)
T4 sequence (whole entry): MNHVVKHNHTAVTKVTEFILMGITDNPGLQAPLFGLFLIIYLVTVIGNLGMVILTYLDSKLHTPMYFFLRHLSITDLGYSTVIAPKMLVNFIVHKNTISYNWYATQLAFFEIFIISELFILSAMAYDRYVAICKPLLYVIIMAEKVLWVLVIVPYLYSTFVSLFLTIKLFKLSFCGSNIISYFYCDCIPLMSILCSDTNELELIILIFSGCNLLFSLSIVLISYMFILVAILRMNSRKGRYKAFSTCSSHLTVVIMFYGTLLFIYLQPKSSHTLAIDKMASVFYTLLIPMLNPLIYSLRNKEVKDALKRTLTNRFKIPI
How it was run: as §1

[5] = biological target: T5, OR8K3 (Homo sapiens) (UniProt Q8NH51)
T5 sequence (whole entry): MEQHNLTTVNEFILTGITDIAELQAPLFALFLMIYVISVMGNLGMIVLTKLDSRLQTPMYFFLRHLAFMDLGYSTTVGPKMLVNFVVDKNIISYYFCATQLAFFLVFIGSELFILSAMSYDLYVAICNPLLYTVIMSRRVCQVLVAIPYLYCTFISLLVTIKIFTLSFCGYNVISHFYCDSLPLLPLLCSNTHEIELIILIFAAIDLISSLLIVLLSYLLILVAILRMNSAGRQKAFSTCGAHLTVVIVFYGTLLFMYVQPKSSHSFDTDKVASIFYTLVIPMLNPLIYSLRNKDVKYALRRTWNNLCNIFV
How it was run: as §1

[6] = biological target: T6, OR8K5 (Homo sapiens) (UniProt Q8NH50)
T6 sequence (whole entry): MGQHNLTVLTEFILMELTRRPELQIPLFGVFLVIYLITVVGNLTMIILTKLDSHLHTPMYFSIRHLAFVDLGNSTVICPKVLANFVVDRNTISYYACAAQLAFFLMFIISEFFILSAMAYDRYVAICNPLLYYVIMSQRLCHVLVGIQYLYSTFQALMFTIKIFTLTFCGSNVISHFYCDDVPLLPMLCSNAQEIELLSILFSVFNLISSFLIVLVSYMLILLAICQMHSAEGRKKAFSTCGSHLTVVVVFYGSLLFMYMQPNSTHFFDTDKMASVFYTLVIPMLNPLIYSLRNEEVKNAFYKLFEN
How it was run: as §1

[7] = biological target: T7, OR8S1 (Homo sapiens) (UniProt Q8NH09)
T7 sequence (whole entry): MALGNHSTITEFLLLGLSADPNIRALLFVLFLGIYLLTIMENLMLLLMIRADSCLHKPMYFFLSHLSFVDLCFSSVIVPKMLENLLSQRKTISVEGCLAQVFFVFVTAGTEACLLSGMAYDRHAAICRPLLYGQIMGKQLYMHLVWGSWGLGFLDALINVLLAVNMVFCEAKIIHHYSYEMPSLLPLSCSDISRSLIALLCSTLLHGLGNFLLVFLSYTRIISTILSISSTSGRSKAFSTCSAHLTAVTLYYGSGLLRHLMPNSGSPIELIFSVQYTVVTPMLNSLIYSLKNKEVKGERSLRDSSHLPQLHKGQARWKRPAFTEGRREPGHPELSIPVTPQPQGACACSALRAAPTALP
How it was run: as §1

[8] = biological target: T8, OR8U1 (Homo sapiens) (UniProt Q8NH10)
T8 sequence (whole entry): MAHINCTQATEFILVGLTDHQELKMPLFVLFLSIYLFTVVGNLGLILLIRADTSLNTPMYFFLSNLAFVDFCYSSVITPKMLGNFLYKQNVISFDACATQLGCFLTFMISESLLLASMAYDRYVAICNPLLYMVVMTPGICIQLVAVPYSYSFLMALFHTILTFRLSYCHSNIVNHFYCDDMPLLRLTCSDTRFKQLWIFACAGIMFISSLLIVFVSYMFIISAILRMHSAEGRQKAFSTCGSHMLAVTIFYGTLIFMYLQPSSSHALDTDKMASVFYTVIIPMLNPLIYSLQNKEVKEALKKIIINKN
How it was run: as §1

[9] = biological target: T9, OR8U3 (Homo sapiens) (UniProt Q8NH85)
T9 sequence (whole entry): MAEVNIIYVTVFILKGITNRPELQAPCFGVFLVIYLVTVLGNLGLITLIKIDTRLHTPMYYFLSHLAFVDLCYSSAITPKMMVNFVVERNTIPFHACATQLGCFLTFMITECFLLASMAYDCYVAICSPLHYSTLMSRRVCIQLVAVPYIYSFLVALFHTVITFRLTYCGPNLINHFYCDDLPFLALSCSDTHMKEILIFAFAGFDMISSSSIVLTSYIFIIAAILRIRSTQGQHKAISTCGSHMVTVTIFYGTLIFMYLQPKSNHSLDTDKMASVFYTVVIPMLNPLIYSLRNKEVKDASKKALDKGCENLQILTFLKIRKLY
How it was run: as §1

[10] = biological target: T10, OR8U8 (Homo sapiens) (UniProt P0C7N1)
T10 sequence (whole entry): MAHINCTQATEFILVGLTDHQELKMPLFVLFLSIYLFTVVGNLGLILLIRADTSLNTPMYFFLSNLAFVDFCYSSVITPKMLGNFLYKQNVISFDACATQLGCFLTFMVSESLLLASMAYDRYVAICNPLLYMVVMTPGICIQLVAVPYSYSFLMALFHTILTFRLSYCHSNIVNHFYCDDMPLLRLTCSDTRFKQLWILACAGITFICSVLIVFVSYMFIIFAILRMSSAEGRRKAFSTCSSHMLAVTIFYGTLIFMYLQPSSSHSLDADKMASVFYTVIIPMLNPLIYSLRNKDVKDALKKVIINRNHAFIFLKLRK
How it was run: as §1

[11] = biological target: T11, OR8U9 (Homo sapiens) (UniProt P0C7N5)
T11 sequence (whole entry): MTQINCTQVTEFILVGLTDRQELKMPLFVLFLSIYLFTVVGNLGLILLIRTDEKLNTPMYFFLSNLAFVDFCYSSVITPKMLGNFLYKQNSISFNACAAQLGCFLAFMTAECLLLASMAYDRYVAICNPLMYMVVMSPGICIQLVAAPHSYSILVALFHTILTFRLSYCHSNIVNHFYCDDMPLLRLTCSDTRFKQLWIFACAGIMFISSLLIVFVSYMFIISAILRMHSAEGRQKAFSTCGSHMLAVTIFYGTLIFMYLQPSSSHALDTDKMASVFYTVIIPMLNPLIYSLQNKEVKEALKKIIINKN
How it was run: as §1

[12] = biological target: T12, OR9A2 (Homo sapiens) (UniProt Q8NGT5)
T12 sequence (whole entry): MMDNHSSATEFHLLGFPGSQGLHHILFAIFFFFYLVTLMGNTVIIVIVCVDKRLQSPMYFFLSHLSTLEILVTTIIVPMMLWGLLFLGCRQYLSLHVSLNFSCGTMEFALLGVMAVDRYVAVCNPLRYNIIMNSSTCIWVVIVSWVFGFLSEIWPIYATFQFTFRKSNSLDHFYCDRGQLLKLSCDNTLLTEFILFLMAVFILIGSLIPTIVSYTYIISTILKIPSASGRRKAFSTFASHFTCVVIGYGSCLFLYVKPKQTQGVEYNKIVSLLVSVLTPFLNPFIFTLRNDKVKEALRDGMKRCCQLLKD
How it was run: as §1

[13] = tested on: T13, OR8J1
T13 sequence (whole entry): T2 sequence (whole entry) with Y120C
How it was run: as §1

[14] = tested on: T14, OR8J3 E4V
T14 sequence (whole entry): T3 sequence (whole entry) with E4V
How it was run: as §1

[15] = tested on: T15, OR8U9 T2A Q3H Q293R
T15 sequence (whole entry): T11 sequence (whole entry) with T2A, Q3H, Q293R
How it was run: as §1

[16] = tested on: T16, OR8U9
T16 sequence (whole entry): T11 sequence (whole entry) with Q293R
How it was run: as §1

[17] = tested on: T17, OR9A2 C304Y
T17 sequence (whole entry): T12 sequence (whole entry) with C304Y
How it was run: as §1

[18] = biological target: OR8J2 (Homo sapiens) (UniProt Q8NGG1)
How it was run: as §1

[19] = tested on: T18, OR8U8
T18 sequence (whole entry): T10 sequence (whole entry) with V109I, S112C
How it was run: as §1

[20] = tested on: T19, OR8U8; remark: listed apart in the source
T19 sequence (whole entry): T10 sequence (whole entry) with H20R, V109I, R165C
How it was run: as §1

Measured: odorant receptor agonist call

Sequence of OR8J2 (Homo sapiens) (Q8NGG1 whole entry): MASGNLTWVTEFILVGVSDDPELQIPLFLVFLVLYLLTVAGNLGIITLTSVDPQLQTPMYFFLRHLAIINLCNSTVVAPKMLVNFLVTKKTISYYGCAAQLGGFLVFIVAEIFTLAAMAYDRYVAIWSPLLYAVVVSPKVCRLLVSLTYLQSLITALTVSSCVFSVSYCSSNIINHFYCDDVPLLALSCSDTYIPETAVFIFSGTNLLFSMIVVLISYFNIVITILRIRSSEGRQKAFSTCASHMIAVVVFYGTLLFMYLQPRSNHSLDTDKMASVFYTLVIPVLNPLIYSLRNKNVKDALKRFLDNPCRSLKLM

CC(CO)CS (centres undefined)
not listed: [13] | [14] | [15] | [16] | [17] | [18] | [19] | [20]
inactive: all other assays above

CCCCCCC=CCCC=O
not listed: [18] | [19] | [20]
inactive: all other assays above

CC(=O)c1c(C)c([N+](=O)[O-])c(C(C)(C)C)c([N+](=O)[O-])c1C
not listed: [13] | [14] | [15] | [16] | [17] | [19] | [20]
inactive: all other assays above

CCC1OC(C)=C(O)C1=O (centres undefined)
not listed: [10] | [18]
inactive: all other assays above

CC1=NC(C)C(C)S1 (centres undefined)
not listed: [10] | [18]
inactive: all other assays above

CC1CCCCCCCCCCCCC(=O)C1 (centres undefined)
not listed: [13] | [14] | [15] | [16] | [17] | [19] | [20]
inactive: all other assays above

CC1=C(O)C(=O)OC1C (centres undefined)
not listed: [10] | [18]
inactive: all other assays above
